High-throughput results deposited in PubChem BioAssay by several laboratories.
HSF1 activator: increases HSF-1 driven luciferase reporter signal; NIH3T3-HGL HSF-1 luciferase reporter, MG132, 8 h; 100% = twice DMSO control signal; activation, % at 9 µM; 1.7% of 300,000 active; AID 504408;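 active = mean replicate activation of at least 50% with a set share of replicates each reaching 50%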;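 also: 0% = median of the neutral control wells and 100% = twice that signal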
HSF1 inh: HSF1 inhibition. 0.77% of 300,000 active. NIH3T3-HGL HSE-luciferase, MG132-induced, luminescence 8 h; active compounds read low. activity change, negative = inhibition, % at 7.5 µM (by protocol);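 active = more than half of replicate wells show activity change below -50%, luminescence cut by over half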;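 also: luciferase reports HSF-1 transcriptional activity via heat shock element; 0% = median of DMSO wells and -100% = zero luminescence signal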
PHOSPHO1 block: inhibitors of human PHOSPHO1 phosphatase. Q8TCT1. recombinant PHOSPHO1, absorbance phosphatase assay. inhibition, % at 13.3 µM. 1.1% of 290,000 active; in the data active = inhibition above about 60%
Target sequence (Q8TCT1 whole entry, looked up): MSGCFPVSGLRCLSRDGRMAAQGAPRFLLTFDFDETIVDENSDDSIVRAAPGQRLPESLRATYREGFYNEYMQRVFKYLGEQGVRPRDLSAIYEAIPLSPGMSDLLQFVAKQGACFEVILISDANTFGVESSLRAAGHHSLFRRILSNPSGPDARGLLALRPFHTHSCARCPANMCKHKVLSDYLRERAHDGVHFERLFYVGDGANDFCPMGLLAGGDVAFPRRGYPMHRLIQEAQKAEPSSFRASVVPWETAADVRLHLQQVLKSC
core dimer inh: HCV core protein dimerization inhibition | 0.33% of 300,000 active | TR-FRET GST/Flag-core106 dimerization, 1536-well | AID 1899 | inhibition, % at 5 µM;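 active = inhibition above the mean of all tested compounds plus 3 SD, set per screening campaign, cut at about 45% in these data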
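Material: GST/Flag-tagged HCV core106 proteins. Incubation: 4 h, 22.5 °C incubation. Read-out basis: inhibition (%) from 671 over 617 nm ratio. Measured by: TR-FRET, excitation 340 nm, emission 617 and 671 nm.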
AI-2 QS modul: Vibrio harveyi AI-2 quorum sensing modulation; activity change, % at 7.5 µM; 0.4% of 300,000 active; Vibrio harveyi JMH597 AI-2 luminescence/OD600 ratio, 9 h; active compounds read low; strain lacks LuxN and CqsS sensors; 0 = neutral-control median; AID 2094; in the data active = activity change below about -75%, passing the limit was not always enough;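 also: luminescence divided by OD600 gain over 9 h not by final OD600 alone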
ALR inh: human ALR oxidase inhibition via reduced H2O2. 3.8% of 290,000 active. purified ALR, DTT oxidation, H2O2 HRP-luminol luminescence. AID 485317. P55789. inhibition, % (test concentration not listed);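 active = mean replicate inhibition above about 79%, with every replicate also reaching it, limit read from the data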
Target sequence (P55789 whole entry, looked up): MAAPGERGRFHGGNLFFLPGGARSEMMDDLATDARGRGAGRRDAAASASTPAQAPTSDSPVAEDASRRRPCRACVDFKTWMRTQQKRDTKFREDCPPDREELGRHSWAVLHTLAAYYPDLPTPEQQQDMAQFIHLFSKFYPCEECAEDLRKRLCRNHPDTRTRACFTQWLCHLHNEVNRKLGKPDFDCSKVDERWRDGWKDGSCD
* hit, by the source's call; ? = inconclusive; nt = no result shown. Compounds with a hit are over-represented: about 6.8% of the library has one in this group of screens.

SMILES	HSF1 activator	HSF1 inh	PHOSPHO1 block	core dimer inh	AI-2 QS modul	ALR inh
CCOc1ccc(C2C(C#N)=C(N)N(c3sc4c(c3C#N)CCCC4)C3=C2C(=O)CCC3)cc1 (stereo not drawn)	-4	9	56	55*	27	-13
CCCN1C(=O)c2ccc(C(=O)Nc3nccs3)cc2C1=O	-4	2	0	0	5	25
CCCNC(=O)c1ccc(N2CCC3(CC2)CC(c2cccc(Br)c2)=NO3)c(NC(=O)c2c(Cl)cccc2Cl)c1	-18	-6	nt	-9	7	-1
CCOC(=O)c1ccc(N2C(=O)CC(SCC(=O)Nc3ccc(S(N)(=O)=O)cc3)C2=O)cc1 (stereo not drawn)	18	-1	-39	3	58	99*
Cc1ccccc1/C=N/Nc1ccnc2cc(Cl)ccc12	42	9	21	0	17	10
O=[N+]([O-])c1ccc(SCCO)nc1SCCO	-11	-7	3	1	26	-1
CC(C)C(c1nnnn1C1CCCCC1)N1CCc2ccccc21 (stereo not drawn)	6	6	-9	2	26	18
Oc1ccccc1C=Nc1ccccc1-c1nc2ccccc2[nH]1	28	7	-8	-3	12	34
COCCCNC(=O)C1C2C=CC3(CN(Cc4ccc(C)cc4)C(=O)C13)O2 (stereo not drawn)	-10	-2	60*	1	11	0
CCOc1cccc(C2C(C(=O)c3ccc(C)o3)=C(O)C(=O)N2c2nccs2)c1 (stereo not drawn)	33	19	71*	24	19	12
CS/C(=C\[N+](=O)[O-])Nc1ccccc1	27	13	-26	-2	3	80*
O=C(O)c1cc(-c2c[nH]c3ccccc23)nc2ccc3ccccc3c12	-75	-68*	8	8	17	92*
CCOC(CCn1c(SCC(=O)Nc2cc(C)on2)nc2ccccc2c1=O)OCC	7	3	6	4	21	-7
CCN1CCCc2cc(CN(CCN3CCOCC3)C(=S)Nc3cc(F)cc(F)c3)ccc21	-1	0	-22	4	28	94*
CCN(CC)C(=O)CSc1nc2c(sc(=S)n2CC)c(=O)n1-c1ccccc1	4	9	-2	3	17	1
Cc1nn(CC2CC2)c(=O)n1-c1ccccc1	-9	-7	23	-6	2	-33
S=C(NCc1ccccn1)Nc1ccccc1Cl	63*	36	-7	-5	20	2
CC(C)(C)CN1CCN(CCCc2ccccc2)C(CCO)C1 (stereo not drawn)	-7	-5	3	-7	4	nt
O=C(c1csc(Nc2ccccc2Cl)n1)N1CCCC1	14	10	0	0	9	84*
O=C(NN1C(=O)/C(=C/c2cc([N+](=O)[O-])ccc2O)SC1=S)c1ccccc1O	8	-1	nt	4	86	81*
Cc1cc(-c2nc3c4c5c(sc4[nH]c(=O)n3n2)CCC5)c(C)o1	-11	-10	80*	55*	28	71
COc1ccc(-c2ccc(C(=S)N3CCN(C(C)=O)CC3)o2)cc1	nt	nt	85*	7	6	?
O=C(CS)Nc1ccc2ccccc2c1	2	2	15	3	29	97*
Cc1occc1-c1nnc(SCC(=O)c2ccccc2)n1CC1CCCO1 (stereo not drawn)	-11	-2	-63	1	19	98*
O=C(N/N=C/C(Br)=C/c1ccccc1)c1ccncc1	34	8	32	1	17	nt
SMILES	HSF1 activator	HSF1 inh	PHOSPHO1 block	core dimer inh	AI-2 QS modul	ALR inh
COc1ccc(C(=O)CSc2nc3ccccc3n2CC(=O)c2ccccc2)cc1	-5	-5	33	7	31	-4
O/C(=C\c1ccc2ccccc2n1)c1ccc(O)cc1O	27	15	17	-2	nt	-19
Cc1ccc(NC(=O)Nc2ccccc2)cc1[N+](=O)[O-]	11	5	11	10	2	-3
Cc1ccccc1OCC(=O)Nc1ccc([N+](=O)[O-])cc1	-77	-70*	44	7	20	-5
CC(=O)/C(=N/Nc1ccccc1)Sc1nnc(CCc2ccccc2)n1-c1ccccc1	13	1	-3	12	16	13
O=C(CCC(=O)c1cccs1)Nc1ccc(F)c(F)c1F	17	9	-12	52*	-44	6
COc1ccccc1N1CCN(C(=O)c2cc3c(s2)CCC3)CC1	9	-3	17	74*	19	9
Cc1ccc(NC(NC(=O)c2cccnc2)C(Cl)(Cl)Cl)cc1 (stereo not drawn)	26	-1	7	-7	8	99*
Cc1ccc(OCC(=O)N2CCCCC2)c(Br)c1	17	13	-8	-1	15	-21
Cc1ccc(-c2csc(NC(=O)CSc3nc4ccccc4c(=O)n3CCCN(C)C)n2)cc1	19	14	-7	-5	4	99*
CC1CN(Cc2cc(=O)oc3cc(O)c(Cl)cc23)CC(C)O1 (stereo not drawn)	12	-4	11	2	21	8
Cc1cc(C(=O)COC(=O)C2=COCCO2)c(C)n1-c1ccc2c(c1)OCO2	5	0	9	23	15	-39
CC(C(=O)Nc1ccccc1Br)N1c2cccc3cccc(c23)S1(=O)=O (stereo not drawn)	67*	35	17	14	20	1
CC1CCN(CC(=O)c2cccs2)CC1	-66	-62*	25	-4	-2	56
Cn1c(COc2ccc3ccccc3c2)nnc1SCC(=O)O	13	-1	62*	0	12	-13
CC(C)(C)c1ccc(S(=O)(=O)Nc2cccc(C3OCCCO3)c2)cc1	10	-4	21	0	-1	-28
O=C(NNS(=O)(=O)c1ccc(F)c(Cl)c1)c1cccc(S(=O)(=O)N2CCOCC2)c1	24	-1	-2	0	2	40
Cc1ccc(C)c(S(=O)(=O)N2CCN(C(=O)C3CCN(C(=O)c4ccc(F)cc4)CC3)CC2)c1	-21	-6	nt	1	18	-5
CC(Sc1ncnc2ccccc12)C(=O)Nc1ccc2c(c1)OCCO2 (stereo not drawn)	26	9	-6	-3	22	nt
O=[N+]([O-])c1ccc(-n2nnnc2-c2ccccc2)cc1	-50	-29	6	3	-5	-9
CC1=CC2=NC(=O)/C(=C/c3coc4ccc(Cl)cc4c3=O)C(=N)N2O1	1	1	3	7	2	97*
N#CCc1c(C#N)c(N)nc(N2CCN(S(=O)(=O)c3ccccc3)CC2)c1C#N	86*	87	-23	3	34	4
